Screening data deposited in PubChem BioAssay by several laboratories.
CendR NRP1 mod = NRP-1/CendR interaction modulation; O14786; FAM-RPARPAR peptide binding to NRP-1, fluorescence polarization; inhibition, % at 25 µM; actives 0.85% (n = 360,000); AID 602438;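 active means inhibition or corrected inhibition above about 18%, plus a signal ratio from 0.5 to 1.5, limit read from the data, passing the limit was not always enough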
Target sequence (O14786 whole entry, looked up): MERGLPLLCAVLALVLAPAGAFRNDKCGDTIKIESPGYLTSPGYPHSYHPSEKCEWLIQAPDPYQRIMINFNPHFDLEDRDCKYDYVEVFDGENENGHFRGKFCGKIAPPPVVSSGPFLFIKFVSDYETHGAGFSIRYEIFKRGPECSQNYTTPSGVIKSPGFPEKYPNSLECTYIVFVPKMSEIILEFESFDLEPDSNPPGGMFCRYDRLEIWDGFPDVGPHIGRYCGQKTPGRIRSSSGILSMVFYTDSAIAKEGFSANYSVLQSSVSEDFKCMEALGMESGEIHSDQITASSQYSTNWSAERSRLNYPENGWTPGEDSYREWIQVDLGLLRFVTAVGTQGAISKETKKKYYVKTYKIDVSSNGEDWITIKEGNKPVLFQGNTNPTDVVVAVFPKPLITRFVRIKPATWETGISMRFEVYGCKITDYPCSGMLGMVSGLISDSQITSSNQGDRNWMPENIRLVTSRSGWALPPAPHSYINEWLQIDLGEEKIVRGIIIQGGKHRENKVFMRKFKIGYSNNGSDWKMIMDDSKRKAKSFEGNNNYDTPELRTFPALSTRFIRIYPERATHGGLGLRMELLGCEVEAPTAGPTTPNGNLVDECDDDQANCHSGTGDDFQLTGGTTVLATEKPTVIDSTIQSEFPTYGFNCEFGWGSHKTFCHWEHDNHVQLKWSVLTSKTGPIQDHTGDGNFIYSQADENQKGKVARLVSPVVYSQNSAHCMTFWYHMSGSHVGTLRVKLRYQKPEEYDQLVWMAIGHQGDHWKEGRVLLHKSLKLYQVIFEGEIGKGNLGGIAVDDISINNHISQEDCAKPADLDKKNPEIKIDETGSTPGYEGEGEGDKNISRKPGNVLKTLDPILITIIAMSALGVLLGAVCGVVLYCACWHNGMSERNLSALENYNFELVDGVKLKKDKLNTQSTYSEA
Hep lipid drop = modulators of hepatic lipid droplet formation. AML12 mouse hepatocytes, oleate lipid droplets, BODIPY imaging. inhibition, % at 6.5 µM. actives 0.4% (n = 240,000). AID 1656;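 active means lipid droplet intensity inhibited by at least 50%, with more than 500 cells counted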
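material = mouse AML12 hepatocyte cell line, fixed after treatment | also added = 100 µM oleic acid challenge | doses = compound at 6.5 µM only | schedule = overnight exposure | technique = Image-based BODIPY and DAPI two-channel analysis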
Arr AP2 block = blocks beta-arrestin peptide binding to AP2 adaptin | inhibition, % at 10 µM | actives 0.31% (n = 340,000) | AID 504490 | FITC-arrestin peptide / GST-AP2 beads, flow cytometry; AP2 beta2 appendage carries R879A mutation;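 active means inhibition above a set limit, near 3 SD of compounds lacking own fluorescence, cut at about 54% in these data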;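 further: plate controls were DMSO wells for no effect and 5 µM unlabelled arrestin peptide for full effect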
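Material – GST-tagged AP2 beta2-adaptin appendage (R879A) on 4 µm glutathione beads · Probe or stimulus – fluorescein-tagged arrestin peptide at 50 nM final · Timing – 12 min plus 1 h, RT · Detection – bead flow cytometry, FITC channel · Read-out basis – inhibition as reduced fluorescein signal on beads, percent · Medium – PBS plus Tween 20 (0.05%) and BSA (0.1%)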
M18AAP inhibitor = PfM18AAP enzyme inhibition; recombinant PfM18AAP, H-Glu-NHMec fluorogenic cleavage; inhibition, % at 7.35 µM; actives 1.2% (n = 290,000);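 active means inhibition above the campaign mean inhibition over all tested compounds plus 3 SD, cut at about 28% in these data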;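 further: 0% = plate median of test compound wells and 100% = 2 mM ZnCl2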
m5-HT2A agonist = mouse HTR2A agonism via beta-arrestin recruitment; activation, % at 7.6 µM; P35363; CHO-K1 mHTR2A beta-arrestin complementation, luminescence; percent of 30 µM serotonin response; actives 0.66% (n = 360,000);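 active means activation above a run cutoff, the mean activation of all tested compounds plus 3 SD, cut at about 14% in these data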;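 further: 0% = plate median of compound wells and 100% = 30 µM serotonin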
HGIII-sPLA2 inh = Blocks human group III sPLA2 activity. Q9NZ20. QFRET BODIPY PC-A2 liposome hydrolysis, fluorescence. inhibition, % at 12.2 µM. actives 0.56% (n = 370,000);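 active means inhibition above mean plus 3 SD of compounds lying within the high and low control bounds, cut at about 19% in these data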;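 further: 0% = median of test compound wells and 100% = no enzyme DMSO wells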
MOR ag counter = counter-screen for mouse HTR2A agonists: human mu opioid receptor agonists; shares compounds with m5-HT2A agonist; U2OS OPRM1 beta-arrestin PathHunter, luminescence; DMSO 0%, DAMGO 9.3 µM 100%; activation, % at 9.3 µM; actives 5.3% (n = 2,300);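 active means mean activation above the mean of DMSO-only wells plus 3 SD, cut at about 0.5% in these data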
m5-HT2A ag conf = confirmation of mouse HTR2A serotonin receptor agonists; shares compounds with m5-HT2A agonist; CHO-K1 PathHunter beta-arrestin recruitment, luminescence; DMSO 0%, 30 µM serotonin 100%; activation, % at 7.6 µM; actives 19% (n = 2,300);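 active means mean activation across triplicates above the hit threshold derived in the original primary screen, cut at about 15% in these data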
The depositor's hits bear a star; . = not tested or not shown. A selection: hits, their analogues and other compounds. The true share with any hit is near 3.3%.

SMILES	CendR NRP1 mod	Hep lipid drop	Arr AP2 block	M18AAP inhibitor	m5-HT2A agonist	HGIII-sPLA2 inh	MOR ag counter	m5-HT2A ag conf
Cc1ccc(NC(=O)[C@@H]2O[C@H](CO)[C@H](O)[C@H](O)[C@H]2O)cc1C(F)(F)F	-12	.	.	.	9	0	.	.
Cc1ccc(Nc2nc(=O)c3cccnc3s2)cc1	-5	6	10	6	-5	-7	.	.
Cc1cc(Cl)nc(-n2nc(C)cc2C)n1	8	16	2	2	16*	0	-1	-3
O=[N+]([O-])c1c(Nc2ccccc2)ccc2nonc12	4	-17	1	3	23*	7	0	-4
CCN1/C(=C/c2sc(-c3ccccc3C)c[n+]2C)Sc2ccccc21	-3	-200	5	0	-1	0	.	.
O=C(Nc1ccccc1)Nc1nnc(-c2cccs2)s1	-10	-1	-10	-4	21*	-7	0	-2
CCC(=O)Nn1c(C)nnc1C	-12	.	2	7	3	3	.	.
COc1ccc(C(C)=O)cc1CSc1nc2ccccc2c(=O)n1-c1ccccc1	-18	7	2	-4	2	4	.	.
COc1ccc(N2CCN(C(=O)COC(=O)c3ccco3)CC2)cc1	4	-3	-7	6	15*	3	0	-1
CC(=C1N=C(c2ccccc2)OC1=O)c1cccs1	.	.	.	.	.	0	.	.
CCn1ncc(Br)c1C(=O)NC(C)c1ccccc1 (configuration not stated)	0	-5	24	1	-1	-3	.	.
Cc1cccc(N2CCN(C(=S)Nc3ccc4nc(N5CCOCC5)cc(C)c4c3)CC2C)c1 (configuration not stated)	9	3	5	-3	16*	14	0	0
COc1ccc(-c2cc(C(=O)NC3CCCC3)no2)cc1	-2	-8	-11	-2	25*	4	0	-4
COc1ccc(-c2csc(-n3ncc(C(=O)O)c3C(F)(F)F)n2)cc1	6	4	-7	-5	15*	-9	-1	-4
CSc1nnc(-c2ccc(NC(N)=S)cc2)o1	11	-2	6	7	0	8	.	.
CCC(c1nnnn1C(C)(C)C)N1CCN(C/C=C/c2ccccc2)CC1 (configuration not stated)	8	.	.	.	15*	5	0	38*
COc1ccccc1CNC(=O)C[C@H]1CC[C@@H]2[C@H](COC[C@H](O)CN2Cc2ccc3c(c2)OCO3)O1	10	.	.	.	25*	-3	-1	1
CCOC(=O)C1(CC2CC2)CCN(Cc2cc(Cl)c(O)c(OC)c2)CC1	3	-18	8	1	20*	-3	0	-4
CSc1ccc(C(=S)N2CCCCCC2)cc1	4	6	13	4	3	4	.	.
COc1cc(OC)cc(C(=O)Oc2ccc(/C=N/Nc3nc4ccccc4s3)cc2OC)c1	-2	-2	10	6	22*	9	0	-2
CCOC(=O)c1ccc(Oc2nc(OC)nc(N(C)C)n2)cc1	-4	-19	8	-2	18*	-6	-1	0
CCc1ccc(NC(=O)c2sccc2-n2cccc2)cc1	-12	-2	22	9	15*	-5	0	-5
CCCS(=O)(=O)NC(=O)C1(C)CCN(C(=O)COc2ccc(Cl)cc2Cl)C1 (configuration not stated)	3	.	.	.	4	3	.	.
CN(Cc1ccccc1)C(=O)COC(=O)c1cc(NS(=O)(=O)c2cccs2)ccc1O	14	-14	9	5	21*	-18	0	5
CC1=CC(C)(C)N(C(=O)CN2C(=O)CCC2=O)c2ccc(C)cc21	7	-2	0	4	2	-2	.	.
SMILES	CendR NRP1 mod	Hep lipid drop	Arr AP2 block	M18AAP inhibitor	m5-HT2A agonist	HGIII-sPLA2 inh	MOR ag counter	m5-HT2A ag conf
O=C(Nc1ccccc1)C(=O)Nc1cccnc1	6	11	-3	-5	22*	0	0	-2
N/C(=N\OC(=O)CCc1ccccc1)c1ccc(Br)cc1	2	.	-7	3	-1	6	.	.
c1ccc(CN2CCN(c3cnc4ccccc4n3)CC2)cc1	9	.	6	7	12	-5	.	.
CCOc1ccc(C(=O)Nc2ccc(NC(=O)c3ccccc3)cc2)cc1Br	-11	2	34	5	25*	0	-1	-1
CC1CN(C)C(C)c2c1oc1ccc([N+](=O)[O-])cc21 (configuration not stated)	2	4	-18	-11	22*	-3	0	4
CN1C(=O)c2oc3ccccc3c(=O)c2C1c1cccnc1 (configuration not stated)	18	.	6	.	2	1	.	.
COc1cccc(-c2nc(-c3cccc(C)c3)nc3cc(Cl)ccc23)c1	6	.	.	.	17*	5	0	-1
CC(C=NN=C1C(=O)Nc2ccccc21)=Cc1ccccc1	.	.	.	.	.	-11	.	.
CC(C)(C)NS(=O)(=O)c1cc(C(=O)Nc2sccc2C#N)ccc1Cl	-129	44	4	6	18*	-2	0	15*
O=C(NCCc1cccnc1)c1cc(COc2ccc(F)cc2Cl)on1	4	8	1	5	1	-2	.	.
CCOc1ccc(CN2CCN(C(=O)c3ccco3)CC2)cc1	10	-2	43	4	24*	2	0	130*
c1ccc(SC23CCCCN(CCC2)[C@]32CO2)cc1 (some centres not stated)	-14	.	.	.	8	17	.	.
Cc1nc(NCCc2ccc(S(N)(=O)=O)cc2)c2c(C)c(C)sc2n1	-5	1	0	-2	16*	-3	-1	-3
NC(CCc1ccccc1)c1csc(NC(=O)Nc2cccc(C(F)(F)F)c2)n1 (configuration not stated)	6	.	.	.	2	16	.	.
CN(C(=O)COC(=O)c1cncc(Br)c1)C1CCCCC1	5	.	16	.	19*	10	0	0
